Assay results from article PMC8197731 (The journal of pain, 2021).
“Also recorded” adds a separate entry of the source.

Key:
WT and PAR3^−/− mice [1] = format: in vivo, mouse
How it was run: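 Eight-week-old male mice were primed by intraplantar injection and allowed to recover completely (14 d), then given 100 ng PGE2 into the same hind paw. Facial expressions were video-recorded with mice placed individually in 9×5×5 cm cubicles, using an adapted mouse grimace scale protocol. Scores were averaged per time point for each cohort, with 4 mice per genotype.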

WT and PAR3^−/− mice [2] = assay: Facial grimacing; format: in vivo, mouse; conditions: for facial grimacing, WT and PAR3^−/− / facial grimacing, PAR3^−/− and WT: male
WT and PAR3^−/− mice [3] = assay: Mechanical paw withdrawal threshold; format: in vivo, mouse
WT and PAR3^−/− mice [4] = format: in vivo, mouse; remark: listed apart in the source
[5] = system: lamina IIo neurons in lumbar segments of mouse spinal cord
[6] = system: human smooth muscle cells; conditions: ref [6]; cited from earlier work
[7] = system: human A-498 carcinoma cells; conditions: ref [35]; cited from earlier work
rat astrocytes = conditions: ref [60]; cited from earlier work
mouse lung fibroblasts = conditions: ref [35]; cited from earlier work
WT and PAR3^−/− mice [8] = assay: Thermal sensitivity; format: in vivo, mouse; conditions: C660, Hargreaves
[9] = system: HEK293 cells not induced to express PAR3; assay: RTCA; format: cell-based; conditions: varying concentrations of C660; Cell Index
How it was run: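 Uninduced HEK293 Flp-In T-Rex cells were plated on poly-L-lysine E-plates in DMEM/F12 with 5% FBS, run alongside tetracycline-induced cells. Compound was added in quadruplicate at varying final concentrations once impedance stabilized (~6 h). Cell Index, calculated as (Zi−Z0)/15 Ω, was recorded every minute for 4 h, and peak changes after addition were taken.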

[10] = Solubility of the synthesized ligands; format: physicochemical; conditions: aqueous buffers (as printed for C751)
human PAR3 [11] = molecular target: T1, human PAR3 (Homo sapiens, UniProt O00254); assay: RTCA; format: cell-based
T1 sequence (O00254 22-374): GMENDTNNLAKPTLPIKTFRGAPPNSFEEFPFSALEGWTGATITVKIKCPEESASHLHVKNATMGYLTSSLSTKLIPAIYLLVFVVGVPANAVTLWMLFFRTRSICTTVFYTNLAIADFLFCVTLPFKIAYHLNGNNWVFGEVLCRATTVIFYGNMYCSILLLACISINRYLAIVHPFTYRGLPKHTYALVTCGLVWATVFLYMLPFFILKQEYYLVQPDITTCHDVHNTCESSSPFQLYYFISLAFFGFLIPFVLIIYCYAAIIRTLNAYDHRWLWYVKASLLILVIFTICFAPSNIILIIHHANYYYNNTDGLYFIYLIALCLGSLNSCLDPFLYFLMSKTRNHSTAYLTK
How it was run: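 HEK293 Flp-In T-Rex cells stably carrying human PAR3 were induced with tetracycline (0.3 or 1 μg/mL, 48 h), then plated on poly-L-lysine E-plates in DMEM/F12 with 5% FBS. At Cell Index stabilization (~6 h), compound was added in quadruplicate at varying final concentrations. CI was read every minute for 4 h. Peak CI changes were normalized to percent of the plate's peak response, and EC50 was fitted across multiple plates.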

human PAR3 [12] = molecular target: T1, human PAR3; conditions: COS-7 cells transfected with human PAR3; ref [30]; cited from earlier work
Murine PAR3 = conditions: COS-7 cells transfected with murine PAR3; ref [47]; cited from earlier work
[13] = primed with 2AT 30 pmol, i.pl, PGE2 100 ng after 14 d, n = 4/group
[14] = 2AT 30 pmol, hind paw, n = 4/group
[15] = primed with IL-6 0.1 ng, i.pl, PGE2 100 ng after 14 d, n = 4/group
[16] = TFFLLR-NH2 100 μg, i.pl, male, n = 4/group
[17] = C660 30 pmol intraplantar, WT male mice, n = 4/group
[18] = thrombin 10 units, i.pl, male, n = 4/group
[19] = thrombin 10 units, i.pl, male, n = 4/group, listed as thrombin

## 2-aminothiazo-4-yl-LIGRL-NH2 [Compound 2AT, reference compound]
WT and PAR3^−/− mice [1]; [13]
  facial grimacing after PGE2 (priming), WT and PAR3^−/−: increased in both groups
WT and PAR3^−/− mice [2]; [14]
  facial grimacing, WT and PAR3^−/−: significantly increased (A) mechanical hypersensitivity (B) and facial grimacing
  duration of facial grimacing, WT and PAR3^−/−: up to 5 hours
WT and PAR3^−/− mice [3]; 2AT 30 pmol, hind paw, male, n = 4/group
  mechanical hypersensitivity, WT and PAR3^−/−: significantly increased (A) mechanical hypersensitivity; also recorded: did not show any differences in acute responses in PAR3^−/− mice
WT and PAR3^−/− mice [3]; [14]
  duration of mechanical hypersensitivity, WT and PAR3^−/−: up to 5 hours
WT and PAR3^−/− mice [4]; primed with 2AT 30 pmol, i.pl, PGE2 100 ng after 14 d, WT
  duration of mechanical hyperalgesia after PGE2 (priming), WT: up to 24 hours
WT and PAR3^−/− mice [4]; [13]
  mechanical hyperalgesia after PGE2 (priming), WT and PAR3^−/−: profound deficit in priming in the PAR3^−/− mice; also recorded: robust in the WT group only; also recorded: loss of hyperalgesic priming
WT and PAR3^−/− mice [4]; primed with 2AT 30 pmol, i.pl, PGE2 100 ng after 14 d, unpaired t-test
  priming effect size (von Frey), WT vs PAR3^−/−: significant genotype difference between WT and PAR3^−/− groups

## NC1=N[C@H](O)[C@H]2[C@H]3O[C@]4(O)O[C@@H]([C@@H](O)[C@@]2(N1)[C@@H]4O)[C@]3(O)CO [Tetrodotoxin (TTX), Tetrodotoxin, reference compound]
[5]
  effect of TTX on C660-induced increase of synaptic event frequency: did not influence the effect of C660 on the increased frequency of synaptic events

## AYPGKF-NH2 [reference compound]
WT and PAR3^−/− mice [2]; AYPGKF-NH2 100 μg, i.pl, PAR3^−/−, 1 hr post-injection, n = 4/group
  facial grimacing, PAR3^−/−, 1 hr: transiently increased
WT and PAR3^−/− mice [2]; AYPGKF-NH2 100 μg, i.pl, n = 4/group
  facial grimacing, WT and PAR3^−/−: did not significantly change withdrawal thresholds and grimacing in WT while a transient effect was seen in PAR3^−/− mice
WT and PAR3^−/− mice [3]; AYPGKF-NH2 100 μg, hind paw, male, n = 4/group
  paw withdrawal threshold, WT and PAR3^−/−: did not significantly change withdrawal thresholds and grimacing in WT while a transient effect was seen in PAR3^−/− mice; also recorded: did not change significantly in both WT and PAR3^−/− mice groups

## IL-6: inflammatory cytokine interleukin 6
WT and PAR3^−/− mice [1]; [15]
  hyperalgesic priming (facial grimacing), PAR3^−/− vs WT: not significantly affected by PGE2 treatment in comparison to WT mice; also recorded: hyperalgesic priming was diminished as measured by mechanical hypersensitivity and grimacing in PAR3^−/− mice
WT and PAR3^−/− mice [4]; [15]
  hyperalgesic priming (paw withdrawal), PAR3^−/− vs WT: not significantly affected by PGE2 treatment in comparison to WT mice; also recorded: hyperalgesic priming was diminished as measured by mechanical hypersensitivity and grimacing in PAR3^−/− mice; also recorded: loss of hyperalgesic priming

## TFFLLR-NH2 [reference compound]
WT and PAR3^−/− mice [2]; TFFLLR-NH2 100 μg, i.pl, PAR3^−/−
  duration of facial grimacing, PAR3^−/−: up to 5 hours
WT and PAR3^−/− mice [2]; TFFLLR-NH2 100 μg, i.pl, n = 4/group
  facial grimacing, PAR3^−/− and WT: induced prolonged facial grimacing in PAR3^−/− but not WT mice
WT and PAR3^−/− mice [3]; [16]
  mechanical hypersensitivity, PAR3^−/− vs WT: significantly more robust and prolonged in PAR3^−/− mice; also recorded: more marked in the latter group. Cumulatively, the genotypic differences throughout 48 hours post-injection were significant
  mechanical withdrawal threshold, WT and PAR3^−/−: induced mechanical hypersensitivity in both WT and PAR3^−/−; also recorded: significantly reduced mechanical withdrawal thresholds in WT and PAR3^−/− mice

## TFRGAP
[6]
  Ca2+ response in human smooth muscle cells: elicited a Ca^2+ response in rat astrocytes [60] and human smooth muscle cells
[7]
  ERK activation, A-498 cells: induced extracellular regulated kinase (ERK) activation via PAR1 rather than PAR3
Rat astrocytes
  Ca2+ response in rat astrocytes: elicited a Ca^2+ response in rat astrocytes
Mouse lung fibroblasts
  ERK activation, mouse lung fibroblasts: induced extracellular regulated kinase (ERK) activation via PAR1 rather than PAR3

## TFRGAPPNSFEEF-pego3-Hdc [Compound C660]
[5]
  mEPSC amplitude: no change in amplitude
  mEPSC frequency: increased the frequency of mEPSCs
WT and PAR3^−/− mice [8]
  heat sensitivity: did not note any changes in heat sensitivity in either strain of mice
WT and PAR3^−/− mice [1]; primed with C660 30 pmol, PGE2 100 ng i.pl after 14 days
  affective (grimace) response to PGE2 after priming, WT vs PAR3^−/−: robust affective response in WT but not PAR3^−/− mice
[9]
  RTCA response, cells not induced to express PAR3: did not show a response; also recorded: absent when PAR3 is not expressed
WT and PAR3^−/− mice [2]; C660 30 pmol intraplantar, 24 hr period, n = 4/group
  facial grimacing overall effect size, WT vs PAR3^−/−: did not differ significantly between groups
WT and PAR3^−/− mice [2]; C660 30 pmol intraplantar, PAR3^−/− mice
  facial grimacing, PAR3^−/−: facial grimacing in WT but not PAR3^−/− mice; also recorded: little acute effect
WT and PAR3^−/− mice [2]; [17]
  facial grimacing, WT: transient increase in facial grimacing was observed with the WT cohort at the 1 hr time point; also recorded: noted in WT mice, although changes were transient
WT and PAR3^−/− mice [3]; C660 30 pmol intraplantar, PAR3^−/− male mice, n = 4/group
  paw withdrawal threshold, PAR3^−/−: induces mechanical hypersensitivity and facial grimacing in WT but not PAR3^−/− mice; also recorded: significantly reduced paw withdrawal thresholds in the WT but not PAR3^−/− group; also recorded: little acute effect; also recorded: absent in PAR3 deficient mice
WT and PAR3^−/− mice [3]; [17]
  duration of mechanical hypersensitivity, WT: up to 24 hrs
  paw withdrawal threshold, WT: induced mechanical hypersensitivity; also recorded: significantly reduced paw withdrawal thresholds; also recorded: prolonged mechanical hypersensitivity
WT and PAR3^−/− mice [4]; primed with C660 30 pmol, PGE2 100 ng i.pl after 14 days, PAR3^−/−, n = 4/group
  hyperalgesic priming (paw withdrawal), PAR3^−/−: partially attenuated in PAR3^−/− cohort; also recorded: greatly reduced
WT and PAR3^−/− mice [4]; primed with C660 30 pmol, PGE2 100 ng i.pl after 14 days, WT, n = 4/group
  hyperalgesic priming (paw withdrawal), WT: caused hyperalgesic priming in WT mice

## TFRGAPPNSFEEF-pego3-KLIPAIYLLVFVVGV-amide [Compound C751]
[10]
  solubility: low solubility

## TFRGAPPNSFEEF-pego3-KRRPAIYLLVFVVGV-amide [Compound C752]
Human PAR3 [11]
  activity in RTCA: not active
[10]
  solubility: improved

## Thrombin
Human PAR3 [12]
  phosphoinositide signaling, human PAR3: able to trigger robust phosphoinositide signaling
Murine PAR3
  signaling, murine PAR3: unable to signal on its own in response to thrombin
WT and PAR3^−/− mice [2]; thrombin 10 units, i.pl, PAR3^−/−
  duration of facial grimacing, PAR3^−/−: up to 5 hours
WT and PAR3^−/− mice [2]; thrombin 10 units, i.pl, n = 4/group
  facial grimacing, PAR3^−/− and WT: significantly increased facial grimacing in PAR3^−/− but not WT mice
WT and PAR3^−/− mice [3]; [18]
  mechanical hypersensitivity, PAR3^−/− vs WT: significantly greater in PAR3^−/− mice at 1, 3, and 5 hours post-injection
  mechanical hypersensitivity, WT and PAR3^−/−: induced lasting mechanical hypersensitivity in both WT and PAR3^−/− mice
WT and PAR3^−/− mice [3]; [19]
  mechanical hypersensitivity, PAR3^−/− vs WT: significantly more robust and prolonged in PAR3^−/− mice
  mechanical hypersensitivity, WT and PAR3^−/−: induced mechanical hypersensitivity in both WT and PAR3^−/−

## carrageenan
WT and PAR3^−/− mice [3]; carrageenan, male mice (Supplementary Fig. S5A–B)
  acute response, WT vs PAR3^−/−: male WT and PAR3^−/− mice responded similarly to the inflammagen acutely
WT and PAR3^−/− mice [4]; carrageenan, 8-week old female mice (Supplementary Fig. S6A–D)
  acute response and hyperalgesic priming, female: loss of hyperalgesic priming occurred in both male and female mice
WT and PAR3^−/− mice [4]; primed with carrageenan, male mice (Supplementary Fig. S5C–D)
  hyperalgesic priming, PAR3^−/− vs WT, male: hyperalgesic priming was again reduced in the PAR3^−/− mice; also recorded: loss of hyperalgesic priming
